Data published in paper PMC8572679 (Journal of Pharmaceutical Analysis, 2020).
Each block holds one compound with its values, some of them ahead of it.

Tests used:
gut microbiota = assay: 16S rRNA analysis of the feces of ICR mice after oral administration; assay type: in vivo
[1] = cited from earlier work
[2] = Pharmacokinetics of BBR, M1 and M2 in vivo after single oral administration; settings: ICR mice; for AUC(0-t) / AUC(0-inf) / Cmax / MRT last / MRT inf / half-life: ICR, mouse, plasma, po, 200 mg/kg, two-compartment model, mean ± SD; for AUC(0-t): AUC(0–24 h); for AUC(0-t) / AUC(0-inf) / Cmax / MRT last / MRT inf: BBR in plasma; for MRT last: MRT(0–24 h); for MRT inf: MRT(0−∞); for half-life: t1/2, BBR in plasma; for level in plasma (below the lower limit of quantitation): any of the time points
Outline: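 Male ICR mice, fasted 12 h, got a single oral dose of BBR 200 mg/kg + voriconazole 30 mg/kg, with food allowed after 3 h. Retrobulbar blood was drawn into heparinised tubes at 0.17–24 h (11 times) and stored at −20 °C. 100 μL plasma was precipitated with 300 μL methanol containing internal standard. BBR, M1 and M2 were measured by LC-MS/MS, with a curve of 1–1000 ng/mL and a lower limit of quantitation of 1 ng/mL.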

CYP51 enzyme lysate = CYP51 enzyme lysate (Saccharomyces cerevisiae, UniProt P10614); assay: Enzymatic reaction in recombinant CYP51 enzyme lysate; assay type: biochemical, Saccharomyces cerevisiae S288C; settings: NADPH 0.5 mM, 0-4 h
CYP51 = assay: Activity of CYP51 in four standard bacterial strains; assay type: cell-based, E. faecalis, S. epidermidis, E. cloacae, and E. faecium
Outline: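 The four strains were resuscitated, plate-counted and diluted to equal density. 100 μL culture went into 0.9 mL sterile anaerobic medium, N₂-flushed, sealed and held at 37 °C. Groups were methanol control, 10 μL of 50 mg/mL BBR, or BBR plus 3.5 μg/mL voriconazole. After 48 and 72 h, cells were sonicated and CYP51 activity was measured by sterol 14α-demethylase ELISA kit.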

[3] = tested on: E. faecalis, S. epidermidis, E. cloacae, and E. faecium; assay: Metabolism of BBR in the four standard bacterial strains; assay type: in vitro ADME; settings: BBR 50 mg/mL + voriconazole 3.5 μg/mL, 72 h
Outline: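 Plate-counted strains, equalised in density, were put in anaerobic medium (100 μL culture + 0.9 mL), N₂-flushed, sealed and preincubated 1 h at 37 °C. Each got 10 μL BBR (50 mg/mL solution) ± voriconazole (3.5 μg/mL solution) or methanol control and was incubated 48 and 72 h. It was quenched with 1 mL methanol containing internal standard and centrifuged. BBR, M1 and M2 were measured by LC-MS/MS (curve 1–1000 ng/mL) and % BBR metabolism calculated.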

mice gut microbiota = assay: Metabolism of BBR by the mice gut microbiota in vitro; assay type: in vitro ADME; settings: BBR 50 mg/mL + voriconazole 3.5 μg/mL vs BBR group
Outline: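 Mouse colon contents were homogenised anaerobically, 1 g in 20 mL autoclaved anaerobic medium, and preincubated 60 min at 37 °C under N₂. 1 mL culture received 10 μL methanol solution (BBR 50 mg/mL + voriconazole 3.5 μg/mL, BBR alone, or methanol control), was sealed and incubated at 37 °C for 12–72 h. It was quenched with methanol, centrifuged, diluted 50-fold and precipitated with methanol plus internal standard. BBR, M1 and M2 were measured by LC-MS/MS (ESI+), curve 1–1000 ng/mL.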

[4] = tested on: mouse intestinal microsomes; assay: Metabolism of BBR in mouse intestinal microsomes in vitro; assay type: in vitro ADME; settings: BBR 50 mg/mL + voriconazole 3.5 μg/mL
[5] = feces 24 h after oral BBR, vs control group, P < 0.05
[6] = oral BBR 200 mg/kg + voriconazole 30 mg/kg

Chain of CYP51 enzyme lysate (P10614 2-530): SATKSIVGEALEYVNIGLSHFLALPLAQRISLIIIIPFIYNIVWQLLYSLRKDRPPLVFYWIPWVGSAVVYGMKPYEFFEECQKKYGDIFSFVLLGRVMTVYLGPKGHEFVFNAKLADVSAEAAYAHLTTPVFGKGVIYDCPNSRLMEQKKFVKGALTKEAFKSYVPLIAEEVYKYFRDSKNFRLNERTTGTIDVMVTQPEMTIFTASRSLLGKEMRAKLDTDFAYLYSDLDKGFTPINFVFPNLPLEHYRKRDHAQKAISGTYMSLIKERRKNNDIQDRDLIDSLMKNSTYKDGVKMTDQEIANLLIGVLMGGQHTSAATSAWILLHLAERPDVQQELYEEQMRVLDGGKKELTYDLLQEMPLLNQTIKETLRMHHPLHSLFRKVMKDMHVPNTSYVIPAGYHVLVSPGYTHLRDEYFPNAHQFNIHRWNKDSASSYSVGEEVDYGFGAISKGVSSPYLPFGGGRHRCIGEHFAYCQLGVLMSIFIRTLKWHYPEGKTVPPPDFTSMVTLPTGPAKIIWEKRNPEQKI

AUC(0-t) [2, 6]: 299 ± 56.4 ng·h/mL
AUC(0-t) ([2]; oral BBR 200 mg/kg): 272 ± 68.4 ng·h/mL
AUC(0-inf) [2, 6]: 388 ± 103 ng·h/mL
AUC(0-inf) ([2]; oral BBR 200 mg/kg): 334 ± 79.3 ng·h/mL
Cmax [2, 6]: 64.5 ± 20.1 ng/mL
Cmax ([2]; oral BBR 200 mg/kg): 44.3 ± 10.4 ng/mL
MRT last [2, 6]: 6.5 ± 1.4 h
MRT last ([2]; oral BBR 200 mg/kg): 7.39 ± 1.71 h
MRT inf [2, 6]: 10.4 ± 2.32 h
MRT inf ([2]; oral BBR 200 mg/kg): 12.7 ± 5.85 h
half-life [2, 6]: 9.91 ± 5.26 h
half-life ([2]; oral BBR 200 mg/kg): 8.44 ± 5.55 h
production ratios of M1 and M2 (CYP51 enzyme lysate; BBR 10 μg/mL, CYP51 enzyme lysate compared with the control): significantly increased
SMILES: COc1ccc2cc3[n+](cc2c1OC)CCc1cc2c(cc1-3)OCO2 [BBR, Berberine]
abundance of Porphyromonadaceae (family level) (gut microbiota; after oral BBR, vs control group, P < 0.05 (Fig. S2)): significant increase
abundance of the genus Parabacteroides (gut microbiota; [5]): significant increase
abundances of five genera (Tyzzerella 3, Rikenellaceae RC9 gut group, Roseburia, Tyzzerella, Ruminococcus 1) (gut microbiota; [5]): significant decrease
share of BBR that could enter the blood (absorption rate) [1]: less than 10%
activity of CYP51 compared with that in the strains alone (CYP51; four strains incubated with 50 mg/mL BBR for 72 h): not significantly different

production ratio of demethylated metabolite FF-MAS (CYP51 enzyme lysate; lanosterol 10 μg/mL, CYP51 enzyme lysate): increased significantly
SMILES: CC(C)=CCC[C@@H](C)[C@H]1CC[C@@]2(C)C3=C(CC[C@]12C)[C@@]1(C)CC[C@H](O)C(C)(C)[C@@H]1CC3 [Lanosterol]

level in plasma (below the lower limit of quantitation) [2, 6]: < 1 ng/mL
SMILES: COc1c(O)ccc2cc3[n+](cc12)CCc1cc2c(cc1-3)OCO2 [M1, Thalifendine]

level in plasma (below the lower limit of quantitation) [2, 6]: < 1 ng/mL
SMILES: COc1ccc2cc3[n+](cc2c1O)CCc1cc2c(cc1-3)OCO2 [M2, Berberrubine]

SMILES: C[C@@H](c1ncncc1F)[C@](O)(Cn1cncn1)c1ccc(F)cc1F [voriconazole]
level of M2 produced by each strain after the addition of voriconazole [3]: below the lower limit of quantitation
level of M1 produced by each strain after the addition of voriconazole ([3]; vs BBR group): significantly reduced
abundances of Parabacteroides, Tyzzerella 3, Rikenellaceae RC9 gut group, Roseburia, Tyzzerella, Ruminococcus 1 and Porphyromonadaceae after the addition of voriconazole (gut microbiota; oral BBR 200 mg/kg + voriconazole 30 mg/kg vs BBR 200 mg/kg (Fig. S3)): did not change significantly
percentage of residual BBR after the addition of voriconazole (mice gut microbiota): significantly increased
production of M1 after the addition of voriconazole (mice gut microbiota): significantly decreased
production of M2 after the addition of voriconazole (mice gut microbiota): significantly decreased
decrease of production of M1 after adding voriconazole ([4]; 30 min): 21%
decrease of production of M2 after adding voriconazole ([4]; 30 min): 28%
decrease of production of M1 after adding voriconazole ([4]; 60 min): 25%
decrease of production of M2 after adding voriconazole ([4]; 60 min): 26%
decrease of production of M1 after adding voriconazole ([4]; 120 min): 20%
decrease of production of M2 after adding voriconazole ([4]; 120 min): 30%
CYP51 activity after the addition of voriconazole (CYP51; four strains, BBR 50 mg/mL + voriconazole 3.5 μg/mL, 72 h): reduced
